Experimental data reported in ChEMBL document CHEMBL1122866, “3-Phenyl-1-indanamines. Potential antidepressant activity and potent inhibition of dopamine, norepinephrine, and serotonin uptake” (J Med Chem, 1985).

Experiments:
Assay type in all cases: functional
[1] = biological target: Sodium-dependent serotonin transporter (Rattus norvegicus, UniProt P31652); assay: Inhibition of 5-HT uptake in rat synaptosomal fraction
In short: (§1)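 Synaptosomal uptake of DA, NE or 5-HT measured. The IC50 is in nM and is the mean of at least two determinations, each using five test concentrations in triplicate.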

Mus musculus [2] = organism: Mus musculus; assay: Antagonistic activity against tetrabenazine-induced ptosis in mice
In short: (§2)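 Mice dosed intraperitoneally; the result is reported as the ED50 in μmol/kg with a range in parentheses. Test compounds are racemates of >95% isomeric purity by TLC.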

[3] = biological target: Norepinephrine transporter (Rattus norvegicus, UniProt Q9WTR4); assay: Inhibition of noradrenaline uptake in rat synaptosomal fraction; in short: as §1
Norepinephrine transporter, sequence (Q9WTR4 whole entry): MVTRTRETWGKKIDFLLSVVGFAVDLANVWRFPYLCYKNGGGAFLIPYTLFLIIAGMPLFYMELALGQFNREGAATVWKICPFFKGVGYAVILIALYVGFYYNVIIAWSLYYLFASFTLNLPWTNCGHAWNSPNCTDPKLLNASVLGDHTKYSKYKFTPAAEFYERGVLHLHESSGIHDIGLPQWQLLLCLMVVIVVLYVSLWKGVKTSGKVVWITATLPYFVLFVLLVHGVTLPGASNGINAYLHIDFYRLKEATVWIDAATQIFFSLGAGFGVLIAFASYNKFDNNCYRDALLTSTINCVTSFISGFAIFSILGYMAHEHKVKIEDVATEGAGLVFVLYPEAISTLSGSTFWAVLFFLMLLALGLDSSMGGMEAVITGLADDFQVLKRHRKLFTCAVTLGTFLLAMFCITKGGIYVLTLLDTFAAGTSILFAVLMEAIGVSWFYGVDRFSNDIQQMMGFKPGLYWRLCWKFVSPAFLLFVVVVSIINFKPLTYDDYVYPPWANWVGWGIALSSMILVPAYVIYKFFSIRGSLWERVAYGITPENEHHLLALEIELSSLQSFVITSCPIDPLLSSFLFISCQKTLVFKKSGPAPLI

Mus musculus [4] = organism: Mus musculus; assay: Compound was tested for antagonistic activity against 5-HTP-induced potentiation in mice; in short: as §2
[5] = biological target: Sodium-dependent dopamine transporter (Rattus norvegicus, UniProt P23977); assay: Inhibition of dopamine uptake in rat synaptosomal fraction
Sodium-dependent dopamine transporter, sequence (P23977 whole entry): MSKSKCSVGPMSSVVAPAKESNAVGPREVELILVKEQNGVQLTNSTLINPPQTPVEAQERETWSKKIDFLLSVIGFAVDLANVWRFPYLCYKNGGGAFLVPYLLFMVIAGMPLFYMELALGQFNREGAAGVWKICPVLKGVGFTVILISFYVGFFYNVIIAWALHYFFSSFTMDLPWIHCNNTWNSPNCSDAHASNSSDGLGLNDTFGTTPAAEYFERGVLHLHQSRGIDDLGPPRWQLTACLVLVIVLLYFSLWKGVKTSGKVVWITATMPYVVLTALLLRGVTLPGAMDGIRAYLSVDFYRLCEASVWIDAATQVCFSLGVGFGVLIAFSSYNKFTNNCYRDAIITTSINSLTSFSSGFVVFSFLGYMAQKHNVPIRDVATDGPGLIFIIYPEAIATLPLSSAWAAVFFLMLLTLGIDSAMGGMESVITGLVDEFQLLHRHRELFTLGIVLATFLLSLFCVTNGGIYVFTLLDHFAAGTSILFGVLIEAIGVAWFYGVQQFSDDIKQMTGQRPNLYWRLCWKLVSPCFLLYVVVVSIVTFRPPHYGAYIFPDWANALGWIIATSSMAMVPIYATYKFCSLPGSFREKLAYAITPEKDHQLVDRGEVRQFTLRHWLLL

Mus musculus [6] = organism: Mus musculus; assay: Antagonistic activity against 5-HTP induced potentiation in mice; in short: as §2
Mus musculus [7] = organism: Mus musculus; assay: Antagonistic activity against tetrabenazine-induced ptosis in mice.; in short: as §2

Sodium-dependent serotonin transporter, sequence (P31652 whole entry): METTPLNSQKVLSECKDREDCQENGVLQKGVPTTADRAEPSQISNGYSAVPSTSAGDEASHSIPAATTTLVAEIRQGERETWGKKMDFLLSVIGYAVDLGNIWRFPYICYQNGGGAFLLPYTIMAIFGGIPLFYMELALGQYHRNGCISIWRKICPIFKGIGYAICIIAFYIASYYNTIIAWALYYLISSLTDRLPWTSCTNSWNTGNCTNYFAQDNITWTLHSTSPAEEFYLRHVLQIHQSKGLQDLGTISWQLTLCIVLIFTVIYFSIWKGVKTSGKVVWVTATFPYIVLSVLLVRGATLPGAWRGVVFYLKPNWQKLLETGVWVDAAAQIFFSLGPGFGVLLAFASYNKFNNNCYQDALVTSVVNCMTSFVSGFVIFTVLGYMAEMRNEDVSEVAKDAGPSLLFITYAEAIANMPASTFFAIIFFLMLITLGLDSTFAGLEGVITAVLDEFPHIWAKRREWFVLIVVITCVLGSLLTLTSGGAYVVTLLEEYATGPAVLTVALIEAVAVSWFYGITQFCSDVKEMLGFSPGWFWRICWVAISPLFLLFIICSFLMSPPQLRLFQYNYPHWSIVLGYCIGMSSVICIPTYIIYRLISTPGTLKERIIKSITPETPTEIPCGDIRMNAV

Structure (SMILES)	IC50 [1]	ED50 (Mus musculus [2])	IC50 [3]	ED50 (Mus musculus [4])	IC50 [5]	ED50 (Mus musculus [6])	ED50 (Mus musculus [7]; Mus musculus, read-out: ED50)	ED50 (Mus musculus [2]; Mus musculus, read-out: ED50)	ED50 (Mus musculus [4]; Mus musculus, read-out: ED50)	ED50 (Mus musculus [7])
CNC1CC(c2ccc(Cl)c(Cl)c2)c2ccc(OC)cc21 (centres undefined)	0.00062 µM	7 µM/kg	0.00067 µM	14 µM/kg	0.0025 µM	–	–	–	–	–
CNCCCC1(c2ccccc2)SC(C)(C)c2ccccc21 (centres undefined)	0.85 µM	–	0.00079 µM	–	9.3 µM	> 115 µmol/kg	2.3 µmol/kg	–	–	–
CN(C)C1CC(c2ccc(Cl)c(Cl)c2)c2ccc(O)cc21 (centres undefined)	0.00037 µM	–	0.016 µM	–	0.0079 µM	–	–	22 µmol/kg	–	–
CNC1CC(c2ccc(Cl)c(Cl)c2)c2ccc(OC)cc21.Cl (centres undefined)	0.00053 µM	–	0.019 µM	2.9 µM/kg	0.019 µM	–	–	14 µmol/kg	–	–
CNC1CC(c2ccc(C(F)(F)F)cc2)c2ccccc21 (centres undefined)	0.0047 µM	–	0.067 µM	–	0.16 µM	45 µmol/kg	58 µmol/kg	–	–	–
OCCNC1CC(c2ccc(Cl)c(Cl)c2)c2ccccc21 (centres undefined)	–	–	–	–	–	> 111 µmol/kg	> 111 µmol/kg	75 µmol/kg	171 µmol/kg	–
CNC1CC(c2ccc(Cl)c(C(F)(F)F)c2)c2ccccc21 (centres undefined)	0.0042 µM	–	0.025 µM	–	3.5 µM	55 µmol/kg	> 110 µmol/kg	–	–	–
CNC1CC(c2ccccc2)c2ccccc21 (centres undefined)	0.21 µM	–	0.32 µM	–	1.4 µM	211 µmol/kg	> 154 µmol/kg	–	–	–
CN1CCN(C2CC(c3ccc(Cl)c(Cl)c3)c3ccccc32)CC1 (single isomer, unassigned; (-))	–	26 µM/kg	–	–	0.01 µM	–	–	–	–	–
CNC1CC(c2ccc(Cl)c(Cl)c2)c2ccc(O)cc21 (stereo in doubt; 54)	0.0025 µM	21 µM/kg	0.00082 µM	–	0.00052 µM	–	–	–	–	–
CN(C)C1CC(c2cccc(Cl)c2)c2ccccc21.Cl (stereo in doubt; 67)	0.0026 µM	–	0.00077 µM	–	0.054 µM	–	–	–	–	85 µmol/kg
CNC1CC(c2ccc(F)c(F)c2)c2ccccc21.Cl (stereo in doubt; 68)	0.0046 µM	–	0.033 µM	–	0.15 µM	–	–	–	–	23 µmol/kg
CNC1CC(c2ccc(Cl)cc2Cl)c2ccccc21.Cl (stereo in doubt; 74)	0.021 µM	–	0.0061 µM	–	0.1 µM	–	–	–	–	98 µmol/kg
CNC1CC(c2ccc(Cl)c(Cl)c2)c2ccc(F)cc21.Cl (stereo in doubt; 76)	0.00075 µM	–	0.014 µM	–	0.005 µM	–	–	–	–	15 µmol/kg
CCN(CC)C1CC(c2ccc(Cl)c(Cl)c2)c2ccccc21.Cl (stereo in doubt; 85)	0.0028 µM	–	0.00056 µM	–	0.0021 µM	–	–	–	–	52 µmol/kg
CCCNC1CC(c2ccc(Cl)c(Cl)c2)c2ccccc21.Cl (stereo in doubt; 87)	0.15 µM	–	0.00066 µM	–	0.0066 µM	–	–	–	–	68 µmol/kg
CCCN(CCC)C1CC(c2ccc(Cl)c(Cl)c2)c2ccccc21.Cl (stereo in doubt; 89)	0.72 µM	–	0.073 µM	–	0.15 µM	–	–	–	–	25 µmol/kg
Clc1ccc(C2CC(N3CCCCC3)c3ccccc32)cc1Cl (stereo in doubt; 100)	0.42 µM	–	0.079 µM	–	0.079 µM	–	> 104 µmol/kg	–	–	–
CN1CCN(C2CC(c3ccc(Cl)c(Cl)c3)c3ccccc32)CC1 (stereo in doubt; 101)	–	48 µM/kg	–	–	0.011 µM	–	–	–	97 µmol/kg	–
CN1CCN(C2CC(c3ccc(Cl)c(Cl)c3)c3ccccc32)CC1 (stereo in doubt; 102)	–	100 µM/kg	–	–	0.0044 µM	–	–	–	–	–
CN1CCN(C2CC(c3ccc(Cl)c(Cl)c3)c3ccccc32)CC1 (stereo in doubt; (-)-102)	–	69 µM/kg	–	–	0.0023 µM	–	–	–	–	–
CN(C)CCCC1(c2ccc(F)cc2)OCc2cc(C#N)ccc21 (centres undefined) [CITALOPRAM]	–	–	–	–	–	–	–	51 µmol/kg	–	–
